From ChEMBL document CHEMBL4513216, “Probing the Open Global Health Chemical Diversity Library for Multistage-Active Starting Points for Next-Generation Antimalarials” (ACS Infect Dis, 2020)

Assay: Toxicity liver stage against HepG2, at 10uM
Type: cell-based
Design: test concentration 10 uM, cell line HepG2-A16-CD81EGFP
Details: human, HepG2-A16-CD81EGFP cells; read-out: INHIBITION
Method in brief: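 Uninfected HepG2-A16-CD81EGFP cells, 3 × 10^3 per well, 1536-well, plated on prespotted compound at 10 μM final, parasite-free screening media added to match infected plates; puromycin 10 μM positive, DMSO 0.5% negative; run in parallel with 48 h PbLuc assay at 37 °C, 5% CO2; viability by CellTiter-Glo luminescence, normalized to controls.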

Structure (SMILES) | cytotoxicity at 10 µM [%]
Cc1csc(CCNc2ccc(C#N)cn2)n1 | 0.738
Cc1nn(C)c(Cl)c1S(=O)(=O)N(C)C | 3.66
Cn1ccnc1CNC[C@H]1Cn2cc(-c3ccccc3)nc2CO1 | -6.09
c1cc(-c2noc([C@@H]3CCCN3CC3CC3)n2)cc(N2CCCC2)n1 | 4.12
CS(=O)(=O)N1C[C@@H]2OCC(=O)N(CC3CCC3)[C@@H]2C1 | 8.94
COCCNC(=O)[C@@H](C)[C@@H]1CCc2c(C)cc(OCC(=O)O)c(C)c2C1 | 0.523
c1cncc(O[C@H]2COCCN(CC3CC3)C2)c1 | 3.38
CCn1nc(Br)nc1Sc1ccccc1NC(C)=O | -6.17
O=C(Cc1ccccc1Cl)NCC1CCN(Cc2ccsc2)CC1 | -9.12
CCOc1ccccc1NC(=O)Nc1cc(N2CCCC2)ncn1 | -0.113
O=C(NCC1CCOCC1)[C@@H]1C[C@@H]2[C@@H](CCN2Cc2ccoc2)O1 | 5
CNC(=O)N1CCC2(CC1)CC[C@@]1(C(=O)NC)CN(S(C)(=O)=O)C[C@@H]21 | -3.91
Cc1ccc(N2CC[C@H]3OCC[C@@]3(C(=O)NCC3CC3)C2)nn1 | 3.22
Cc1noc(C)c1CN1CCC2(CC1)NC(=O)CC2c1cnn(C)c1 (centres undefined) | 5.64
CC(=O)c1nn(-c2cccc(Cl)c2)c(C)c1C(C)=O | -3.55
COc1cccc2c3c(c(=O)n(C)c12)CCC(C)(C)O3 | 0.55
COC(=O)CC(c1ccccc1)c1oc(C)cc(=O)c1O (centres undefined) | 26.7
CC(NC(=O)c1ccc(Cl)cc1)c1nnc(SCC(N)=O)n1C (centres undefined) | 6.27
CCn1nnc(NCc2ccc(-c3ccc(Br)cc3)o2)n1 | -10.1
CCn1ccc(-c2cc(C(=O)O)n3nc(C)c(Cl)c3n2)n1 | -3.48
CN(C)Cc1cnc(C2CCN(C(=O)c3cccc(Cl)c3)C2)[nH]1 (centres undefined) | -3.36
Cc1csc(NC(=O)C2(C)CN(C)CCO2)n1 (centres undefined) | -3.67
CC(C)(C)c1cc(C(=O)N2CCOC(c3cnccn3)C2)[nH]n1 (centres undefined) | 2.02
CN1C[C@@H](c2cccc(F)c2)[C@H]2[C@H]1CCCCCN2C(=O)C1CC1 | 4.21
CN(C)c1nccc(C2CCCN2S(=O)(=O)c2cn(C)cn2)n1 (centres undefined) | -20.2
Cc1cc(C)nc(C2CCN(C(=O)c3cnc(N(C)C)nc3)C2)n1 (centres undefined) | -18.1
COc1ccc(OC)c(C(O)CN2CCC(N3CCC(C)CC3)CC2)c1 (centres undefined) | -25.5

Structure (SMILES) | cytotoxicity at 10 µM [%]
CN(C)CC(=O)N1CCCCC1c1nc(N)ncc1-c1ccccc1 (centres undefined) | -0.155
Cc1nn(C)c2ncc(NC(=O)N(C)Cc3cnn(C)c3)cc12 | -0.768
CNC(=O)[C@@H](C)NC(=O)c1cc(-c2ccc(F)cc2)c(C)s1 | -5.2
CC(C)c1nn(C)c(N(C)C)c1CNC1CCOc2ccccc21 (centres undefined) | 9.36
CC(Oc1ccc(F)c(F)c1)C(=O)N(CC(N)=O)C1CCCC1 (centres undefined) | -0.146
O=C(OCc1cccc(F)c1)c1cccc(C(=O)N2CCCC2)n1 | -1.6
O=C(CNC1CCc2ncnn2C1)NCCc1cccs1 (centres undefined) | -10.9
CCC(CC)C(=O)NCCC(=O)N1CCN(c2ccccn2)CC1 | 4.65
O=S(=O)(c1ccc(C(F)(F)F)cc1)N1CCC(OCc2ccccn2)C1 (centres undefined) | 1.22
Cc1nnc(NCCC(=O)NCc2ccccc2)c(C#N)c1C | -3.57
Cn1ccnc1CCNS(=O)(=O)Cc1cccc(C#N)c1 | 0.867
Cc1cccc(OC2CCN(c3ncc(C#N)cc3Cl)CC2)n1 | 8.13
CCc1noc(CS(=O)(=O)C/C=C/c2ccccc2)n1 | -18.4
CCN(Cc1nnnn1C1CC1)c1cc(C)ccc1C | 9.21
CCC(NCc1cccc(Cl)c1)c1ccccc1OCC(=O)NC (centres undefined) | -2.65
CS(=O)(=O)c1cccc(S(=O)(=O)NC(=O)CC2CCCC2)c1 | -7.59
Cc1ccc(C2CSCCN2C(=O)c2ccnc(N(C)C)c2)o1 (centres undefined) | 12.8
Cc1n[nH]c(C2CN(Cc3csc(C4CC4)n3)CCO2)n1 (centres undefined) | -0.18
CC(NC(=O)c1ccc(CS(C)(=O)=O)o1)c1ccc(F)c(F)c1 (centres undefined) | -5.85
CCC1CN(C(=O)COc2ccc(C)nc2)CCO1 (centres undefined) | -3.7
COC(C)(C)c1noc(C2(C#N)CCCCC2)n1 | -2.11
CCC(CC)c1nnc(NC(=O)N2CCC(C(N)=O)CC2)s1 | 8.26
CCOc1ccnc(N2CCN(C(=O)CCc3ccsc3)CC2)n1 | 8.15
CCCN1C(=O)C2(CCCCC2)NC1c1cn(C)c(=O)n(C)c1=O (centres undefined) | 4.45
CCC(C)(NCC(=O)Nc1nc(C)cs1)c1nc(C)cs1 (centres undefined) | 16.4
O=C(NCC1CCS(=O)(=O)C1)c1sccc1-c1ccc(F)cc1 (centres undefined) | -1.79
Cc1cnc(C(=O)N(CCN(C)C)Cc2ccc(Cl)cc2)cn1 | 1.58
